Tests used:
hDcpS [1] = target: T1, hDcpS (Homo sapiens, UniProt Q96C86); conditions: pH 7.6, 20°C; cited from earlier work
T1 sequence (Q96C86 1-337): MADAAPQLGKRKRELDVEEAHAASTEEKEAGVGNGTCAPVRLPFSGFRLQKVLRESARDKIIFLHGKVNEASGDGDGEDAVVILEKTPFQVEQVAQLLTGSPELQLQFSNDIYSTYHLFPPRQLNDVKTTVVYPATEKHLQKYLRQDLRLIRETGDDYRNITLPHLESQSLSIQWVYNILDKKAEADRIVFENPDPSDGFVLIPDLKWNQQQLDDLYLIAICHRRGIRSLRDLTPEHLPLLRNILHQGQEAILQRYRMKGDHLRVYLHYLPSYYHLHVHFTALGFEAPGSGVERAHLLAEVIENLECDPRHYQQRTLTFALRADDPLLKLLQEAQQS

CeDcpS [2] = target: T2, CeDcpS (Caenorhabditis elegans, UniProt G5EFS4); conditions: pH 7.6, 20°C; cited from earlier work
T2 sequence (G5EFS4 1-311): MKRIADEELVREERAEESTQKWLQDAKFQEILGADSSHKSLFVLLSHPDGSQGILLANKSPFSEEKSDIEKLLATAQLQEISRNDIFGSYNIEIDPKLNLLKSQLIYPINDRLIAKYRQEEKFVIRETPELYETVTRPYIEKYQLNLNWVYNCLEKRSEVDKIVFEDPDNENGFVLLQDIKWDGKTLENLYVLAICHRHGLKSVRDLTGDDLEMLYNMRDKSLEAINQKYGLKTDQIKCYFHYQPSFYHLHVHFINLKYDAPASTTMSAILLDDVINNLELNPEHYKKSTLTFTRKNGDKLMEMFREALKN

[3] = tested on: human immature dendritic cells (hiDCs); assay: Luciferase expression from 5′-capped mRNAs in dendritic cells; type: cell-based; conditions: luciferase mRNA capped with the analog, electroporated into hiDCs
Summary of the method: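 Luciferase mRNA made by T7 in vitro transcription with the cap dinucleotide added co-transcriptionally; plasmid DNA digested and RNA purified. Capped mRNA electroporated into human immature dendritic cells. Luciferase activity read at 2, 4, 8, 24, 48 and 72 h, in duplicate, and normalised to cell number. Time of maximal expression derived by spline interpolation of the time course.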

Stacking measurements = type: physicochemical; conditions: 0.1 M phosphate buffer, pH 5.2, 20°C; from fluorescence intensity of 7-methylguanosine; mean ± SD
Summary of the method: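 Dinucleotide fluorescence intensity compared with m⁷GMP (7-methylguanosine fluorophore) in phosphate buffer, pH 5.2, at 20 °C. Stacked fraction calculated as (F_m7GMP − F_cap)/F_m7GMP, since stacking partially quenches 7-methylguanosine fluorescence. Values given as mean ± SD.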

mouse eIF4E(28–217) = mouse eIF4E(28–217) (Mus musculus, UniProt P63073); conditions: 50 mM HEPES/KOH (pH 7.2), 100 mM KCl, 20°C; cited from earlier work
hDcpS [4] = target: T1, hDcpS; assay: HPLC-based assay of DcpS-mediated hydrolysis, Assay 2; type: biochemical; conditions: DcpS 200 nM, cap analog 15 μM, pH 7.6, 20 °C
CeDcpS [5] = target: T2, CeDcpS; assay: HPLC-based assay of DcpS-mediated hydrolysis, Assay 2; type: biochemical; conditions: DcpS 200 nM, cap analog 15 μM, pH 7.6, 20 °C
Summary of the method: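 Substrate at 15 µM sits 10 min at 20°C in 50 mM Tris HCl, 200 mM KCl, 0.5 mM EDTA, 1 mM DTT (final pH 7.6) before enzyme is added to 0.2 μM. Aliquots are heat-stopped at 97°C for 2.5 min at 10 and 90 min. Analysis is RP HPLC (methanol 0–30% in 0.1 M KH₂PO₄), reading A260 and fluorescence (ex 280/em 337 nm). Output is x = % substrate hydrolysed, with the substrate peak multiplied by 1.1. CeDcpS was E. coli-expressed and Ni-NTA-purified.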

Chain of mouse eIF4E(28–217) (P63073 28-217): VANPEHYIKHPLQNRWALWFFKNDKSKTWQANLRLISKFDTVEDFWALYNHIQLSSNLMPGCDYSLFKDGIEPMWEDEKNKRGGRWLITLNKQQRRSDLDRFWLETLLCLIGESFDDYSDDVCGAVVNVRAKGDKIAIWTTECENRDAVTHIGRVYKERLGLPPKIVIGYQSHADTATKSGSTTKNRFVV

Row | SMILES | KAS for hDcpS (hDcpS [1]) | KAS for CeDcpS (CeDcpS [2]) | KAS (equilibrium association constant) for eIF4E (mouse eIF4E(28–217)) | also measured
1 | C[n+]1cn([C@@H]2O[C@H](COP(=O)([O-])NP(=O)(O)OP(=O)(O)OC[C@H]3O[C@@H](n4cnc5c(=O)[nH]c(N)nc54)[C@H](O)[C@@H]3O)[C@@H](O)[C@H]2O)c2nc(N)[nH]c(=O)c21.N.N [m^7GpNHppG] | 218 ± 24^d μM^−1 | 66 ± 9^c μM^−1 |  | 
2 | CO[C@H]1[C@@H](O)[C@H]([n+]2cn(C)c3c(=O)[nH]c(N)nc32)O[C@@H]1COP(=O)([O-])OP(=O)(O)OP(=O)(O)OC[C@H]1O[C@@H](n2cnc3c(=O)[nH]c(N)nc32)[C@H](O)[C@@H]1O [m2^7,3′-OGpppG] |  |  |  | Time of max. (time point of maximal protein expression, functional RNA stability) [3]: 11.45 ± 0.07 h
3 | C[n+]1cn([C@@H]2O[C@H](COP(=O)(O)CP(=O)(O)OP(=O)(O)OC[C@H]3O[C@@H](n4cnc5c(=O)[nH]c(N)nc54)[C@H](O)[C@@H]3O)[C@@H](O)[C@H]2O)c2nc(N)[nH]c(=O)c21 [m^7GpCH2ppG] | 234 ± 14^e μM^−1 | 8.6 ± 0.4^c μM^−1 |  | 
4 | C[n+]1cn(C2OC(COP(=O)(O)OP(O)(=S)OP(=O)(O)OCC3OC(n4cnc5c(=O)[nH]c(N)nc54)C(O)C3O)C(O)C2O)c2nc(N)[nH]c(=O)c21 (centres unmarked) [m^7GppSpG D2] |  |  | 23.0 ± 0.4 µM⁻¹ | % of stacked conformation (Stacking measurements): 60.8 ± 0.2%
5 | C[n+]1cn([C@@H]2O[C@H](COP(=O)(O)OP(O)(=S)OP(=O)(O)OC[C@H]3O[C@@H](n4cnc5c(=O)[nH]c(N)nc54)[C@H](O)[C@@H]3O)[C@@H](O)[C@H]2O)c2nc(N)[nH]c(=O)c21 (some centres unmarked) [m^7GppSpG D1] |  |  | 45.0 ± 1.1 µM⁻¹ | % of stacked conformation (Stacking measurements): 61.8 ± 0.7%; Percent of cleavage, x (%) hDcpS 10 min (hDcpS [4]; reaction time 10 min): 100%; Percent of cleavage, x (%) hDcpS 90 min (hDcpS [4]; reaction time 90 min): 100%; Percent of cleavage, x (%) CeDcpS 10 min (CeDcpS [5]; reaction time 10 min): 100%; Percent of cleavage, x (%) CeDcpS 90 min (CeDcpS [5]; reaction time 90 min): 100%
6 | C[n+]1cn([C@@H]2O[C@H](COP(=O)(O)OP(=O)(O)O)[C@@H](O)[C@H]2O)c2nc(N)[nH]c(=O)c21 [m^7GDP, 7-methylguanosine diphosphate] | 114 ± 8^b μM^−1 | 97 ± 12^c μM^−1 |  | 
7 | C[n+]1cn([C@@H]2O[C@H](COP(=O)(O)OP(=O)(O)OP(=O)(O)OC[C@H]3O[C@@H](n4c[n+](C)c5c(=O)[nH]c(N)nc54)[C@H](O)[C@@H]3O)[C@@H](O)[C@H]2O)c2nc(N)[nH]c(=O)c21 [m^7Gpppm^7G] |  |  | 5.0 ± 0.2 µM⁻¹ | 
8 | CO[C@@H]1[C@H](O)[C@@H](COP(=O)(O)OP(=O)([O-])OP(=O)(O)OC[C@H]2O[C@@H](n3cnc4c(=O)[nH]c(N)nc43)[C@H](O)[C@@H]2O)O[C@H]1n1c[n+](C)c2c(O)nc(N)nc21 [m2^7,2′-OGpppG] |  |  | 10.8 ± 0.3 µM⁻¹ | 
